From ChEMBL document CHEMBL1133492, “Design, synthesis, and biological evaluation of fluoronitrophenyl substituted folate analogues as potential inhibitors of GAR transformylase and AICAR transformylase” (Bioorg Med Chem Lett, 2000)
Active and inactive are the calls of the source. No cut-off for these calls is given here.

Experiments:
CCRF-CEM [1] = experiment: Cytotoxicity in the absence of thymidine and presence of hypoxanthine against CCRF-CEM cell line; assay type: functional, cell-based; conditions: Homo sapiens
Summary of the method: (§1)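 CCRF-CEM cells were grown in purine- and pyrimidine-free medium, with thymidine and/or hypoxanthine added or omitted as each line specifies. The cytotoxic potency was reported as an IC50 (µM).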

CCRF-CEM [2] = experiment: Cytotoxicity in the presence of thymidine and hypoxanthine against CCRF-CEM cell line; assay type: functional, cell-based; conditions: Homo sapiens; summary of the method: as §1
CCRF-CEM [3] = experiment: Cytotoxicity in the absence of thymidine and hypoxanthine against CCRF-CEM cell line; assay type: functional, cell-based; conditions: Homo sapiens; summary of the method: as §1
CCRF-CEM [4] = experiment: Cytotoxicity in the absence of hypoxanthine and presence of thymidine against CCRF-CEM cell line; assay type: functional, cell-based; conditions: Homo sapiens; summary of the method: as §1
[5] = molecular target: T1, Bifunctional purine biosynthesis protein ATIC (Homo sapiens, UniProt P31939); experiment: In vitro inhibitory activity against Aminoimidazole carboxamide ribonucleotide transformylase
Summary of the method: (§2)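 The AICAR Tfase assay solution was pre-incubated with inhibitor (250 µM, or 25 µM where the line states) for 12 h at room temperature. The reaction was then started by adding AICAR, and enzyme inhibition was measured.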
Target sequence in this assay (P31939 whole entry): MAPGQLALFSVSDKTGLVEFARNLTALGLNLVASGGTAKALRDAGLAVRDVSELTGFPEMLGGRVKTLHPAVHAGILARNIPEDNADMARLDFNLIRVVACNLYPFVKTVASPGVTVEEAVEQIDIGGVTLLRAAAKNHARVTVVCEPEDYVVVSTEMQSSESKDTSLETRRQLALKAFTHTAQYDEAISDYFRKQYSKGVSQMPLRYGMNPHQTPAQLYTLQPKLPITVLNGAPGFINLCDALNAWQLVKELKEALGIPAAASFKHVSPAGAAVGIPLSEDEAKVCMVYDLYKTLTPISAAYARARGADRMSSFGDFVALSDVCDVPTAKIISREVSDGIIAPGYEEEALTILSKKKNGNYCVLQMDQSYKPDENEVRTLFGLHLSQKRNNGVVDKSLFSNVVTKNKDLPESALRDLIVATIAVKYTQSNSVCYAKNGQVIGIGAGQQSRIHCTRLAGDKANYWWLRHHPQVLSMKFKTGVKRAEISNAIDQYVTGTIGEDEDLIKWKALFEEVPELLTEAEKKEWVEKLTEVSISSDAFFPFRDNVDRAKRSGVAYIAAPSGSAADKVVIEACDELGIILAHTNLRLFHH

[6] = molecular target: T2, Trifunctional purine biosynthetic protein adenosine-3 (Homo sapiens) (UniProt P22102); experiment: In vitro inhibitory activity against Glycinamide ribonucleotide transformylase (GAR Tfase) after 3 min at 250 uM; Not active
T2 sequence (whole entry): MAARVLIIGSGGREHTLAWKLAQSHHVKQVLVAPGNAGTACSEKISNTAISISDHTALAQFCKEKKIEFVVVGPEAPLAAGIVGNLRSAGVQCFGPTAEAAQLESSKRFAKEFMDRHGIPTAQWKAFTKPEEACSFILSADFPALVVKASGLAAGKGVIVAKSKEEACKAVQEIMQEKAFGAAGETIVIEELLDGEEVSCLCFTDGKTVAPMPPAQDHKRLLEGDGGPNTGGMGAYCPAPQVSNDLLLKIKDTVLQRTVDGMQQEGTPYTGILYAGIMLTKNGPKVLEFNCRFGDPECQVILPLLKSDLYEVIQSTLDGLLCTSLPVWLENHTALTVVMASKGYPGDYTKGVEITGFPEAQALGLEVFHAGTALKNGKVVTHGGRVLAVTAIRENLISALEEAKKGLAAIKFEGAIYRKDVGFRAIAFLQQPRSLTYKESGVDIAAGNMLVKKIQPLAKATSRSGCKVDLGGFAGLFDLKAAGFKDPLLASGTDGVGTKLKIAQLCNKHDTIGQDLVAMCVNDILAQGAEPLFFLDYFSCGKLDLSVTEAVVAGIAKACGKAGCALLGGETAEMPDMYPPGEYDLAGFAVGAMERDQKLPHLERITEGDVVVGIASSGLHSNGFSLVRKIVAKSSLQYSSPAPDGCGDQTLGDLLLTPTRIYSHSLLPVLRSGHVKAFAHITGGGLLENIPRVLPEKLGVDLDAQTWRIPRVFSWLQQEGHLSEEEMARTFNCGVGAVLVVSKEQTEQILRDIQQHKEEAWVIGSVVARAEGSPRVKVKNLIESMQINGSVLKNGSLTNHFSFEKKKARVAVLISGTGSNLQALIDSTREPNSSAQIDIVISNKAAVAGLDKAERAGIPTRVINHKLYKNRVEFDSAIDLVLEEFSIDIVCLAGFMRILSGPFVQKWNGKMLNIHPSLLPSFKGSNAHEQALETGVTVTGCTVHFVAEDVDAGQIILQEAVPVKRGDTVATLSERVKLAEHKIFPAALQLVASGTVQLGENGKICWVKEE

[7] = molecular target: T2, Trifunctional purine biosynthetic protein adenosine-3 (Homo sapiens); experiment: In vitro inhibitory activity against Glycinamide ribonucleotide transformylase (GAR Tfase) after 6 hr at 250 uM; Not active
[8] = molecular target: T2, Trifunctional purine biosynthetic protein adenosine-3 (Homo sapiens); experiment: In vitro inhibitory activity at 250 uM concentration against Glycinamide ribonucleotide transformylase (GAR Tfase) pre-incubation time (6 hr).
[9] = molecular target: T2, Trifunctional purine biosynthetic protein adenosine-3 (Homo sapiens); experiment: In vitro inhibitory activity against Glycinamide ribonucleotide transformylase (GAR Tfase) after 30 min at 250 uM; Not active
[10] = molecular target: T1, Bifunctional purine biosynthesis protein ATIC; experiment: In vitro inhibitory activity against Aminoimidazole carboxamide ribonucleotide transformylase pre-incubed for 12 hr at 250 uM; summary of the method: as §2
Target sequence in this assay (P31939 whole entry, looked up): as the sequence (P31939 whole entry) above

[11] = molecular target: T2, Trifunctional purine biosynthetic protein adenosine-3 (Homo sapiens); experiment: In vitro inhibitory activity against Glycinamide ribonucleotide transformylase (GAR Tfase) following 3 min pre-incubation at 250 uM concentration
[12] = molecular target: T1, Bifunctional purine biosynthesis protein ATIC; experiment: In vitro inhibitory activity against Aminoimidazole carboxamide ribonucleotide transformylase pre-incubated for 12 hr at 250 uM; Not active.; summary of the method: as §2
Target sequence in this assay (P31939 whole entry, looked up): as the sequence (P31939 whole entry) above

[13] = molecular target: T2, Trifunctional purine biosynthetic protein adenosine-3 (Homo sapiens); experiment: In vitro inhibitory activity against Glycinamide ribonucleotide transformylase (GAR Tfase+GAR) pre-incubation of 6 hr at 250 uM concentration
[14] = molecular target: T2, Trifunctional purine biosynthetic protein adenosine-3 (Homo sapiens); experiment: In vitro inhibitory activity against Glycinamide ribonucleotide transformylase (GAR Tfase+GAR) following 30 min pre-incubation at 250 uM concentration
[15] = molecular target: T2, Trifunctional purine biosynthetic protein adenosine-3 (Homo sapiens); experiment: In vitro inhibitory activity against Glycinamide ribonucleotide transformylase (GAR Tfase+GAR) following 3 min pre-incubation at 250 uM concentration
[16] = molecular target: T2, Trifunctional purine biosynthetic protein adenosine-3 (Homo sapiens); experiment: In vitro inhibitory activity against Glycinamide ribonucleotide transformylase (GAR Tfase) after 1 hr at 25 uM; […]
[17] = molecular target: T2, Trifunctional purine biosynthetic protein adenosine-3 (Homo sapiens); experiment: In vitro inhibitory activity against Glycinamide ribonucleotide transformylase (GAR Tfase) after 30 min at 25 uM
[18] = molecular target: T2, Trifunctional purine biosynthetic protein adenosine-3 (Homo sapiens); experiment: In vitro activity against Glycinamide ribonucleotide transformylase (GAR Tfase) after 3 min at 25 uM
[19] = molecular target: T2, Trifunctional purine biosynthetic protein adenosine-3 (Homo sapiens); experiment: In vitro inhibitory activity against Glycinamide ribonucleotide transformylase (GAR Tfase) after 1 hr at 25 uM
[20] = molecular target: T2, Trifunctional purine biosynthetic protein adenosine-3 (Homo sapiens); experiment: In vitro activity against Glycinamide ribonucleotide transformylase (GAR Tfase) after 30 min at 25 uM
[21] = molecular target: T2, Trifunctional purine biosynthetic protein adenosine-3 (Homo sapiens); experiment: (§3) In vitro inhibitory activity against Glycinamide ribonucleotide transformylase (GAR Tfase) after 6 hr at 25 uM
[22] = molecular target: T2, Trifunctional purine biosynthetic protein adenosine-3 (Homo sapiens); experiment: In vitro inhibitory activity against Glycinamide ribonucleotide transformylase (GAR Tfase) after 3 min at 25 uM; […]
[23] = molecular target: T2, Trifunctional purine biosynthetic protein adenosine-3 (Homo sapiens); experiment: In vitro inhibitory activity against Glycinamide ribonucleotide transformylase (GAR Tfase) after 3 min at 25 uM
[24] = molecular target: T2, Trifunctional purine biosynthetic protein adenosine-3 (Homo sapiens); experiment: as §3; remark: listed apart in the source
[25] = molecular target: T2, Trifunctional purine biosynthetic protein adenosine-3 (Homo sapiens); experiment: In vitro inhibitory activity against Glycinamide ribonucleotide transformylase (GAR Tfase) after 30 min at 25 uM; Not active
[26] = molecular target: T2, Trifunctional purine biosynthetic protein adenosine-3 (Homo sapiens); experiment: In vitro inhibitory activity against Glycinamide ribonucleotide transformylase (GAR Tfase) after 7 hr at 250 uM

Structure (SMILES)	IC50 (CCRF-CEM [1])	IC50 (CCRF-CEM [2])	IC50 (CCRF-CEM [3])	IC50 (CCRF-CEM [4])	inhibition [8]	inhibition [10]	inhibition [11]	inhibition [12]	inhibition [13]	inhibition [14]	inhibition [15]	other results
Nc1nc2c(c(=O)[nH]1)C[C@@H](CCc1ccc(C(=O)N[C@@H](CCC(=O)O)C(=O)O)cc1)CN2 [LOMETREXOL]	> 100 µM	> 100 µM	0.13 µM	0.07 µM	–	–	–	–	–	–	–	–
Nc1nc(O)c2cc(CN(Cc3ccc(F)c([N+](=O)[O-])c3)c3ccc(C(=O)NC(CCC(=O)O)C(=O)O)cc3)ccc2n1 (configuration not stated)	–	–	–	–	–	–	–	–	–	–	–	Ki [5]: 17 µM
Nc1nc(N)c(CCCNc2cc(F)c(F)cc2[N+](=O)[O-])c(O)n1	97 µM	97 µM	97 µM	> 100 µM	63%	98%	87%	–	–	–	–	inhibition [6]: inactive; inhibition [7]: inactive; inhibition [9]: inactive
COC(=O)c1ccc(CN(CCc2c(N)nc(N)nc2O)c2cc(F)cc(F)c2[N+](=O)[O-])cc1	> 100 µM	> 100 µM	> 100 µM	91 µM	0%	–	16%	inactive	30%	29%	32%	–
COC(=O)c1ccc(CN(CCCc2c(N)nc(N)nc2O)c2cc(F)ccc2[N+](=O)[O-])cc1	55 µM	30 µM	45 µM	43 µM	0%	–	70%	inactive	8%	44%	75%	–
Nc1nc2ccc(CN(Cc3ccc([N+](=O)[O-])c(F)c3)c3ccc(C(=O)NC(CCC(=O)O)C(=O)O)cc3)cc2c(=O)[nH]1 (configuration not stated)	–	–	–	–	–	–	–	–	–	–	–	Ki [5]: 52 µM
Nc1nc(N)c(CCNc2cc(F)c(F)cc2[N+](=O)[O-])c(O)n1	37 µM	58 µM	55 µM	43 µM	–	–	–	inactive	–	–	–	inhibition [6]: inactive; inhibition [16]: inactive; inhibition [9]: inactive
COC(=O)c1ccc(CN(CCc2c(N)nc(N)nc2O)c2cc(F)ccc2[N+](=O)[O-])cc1	72 µM	72 µM	72 µM	66 µM	12%	94%	78%	–	47%	62%	81%	–
COC(=O)c1ccc(CN(CCCc2c(N)nc(N)nc2O)c2cc(F)c([N+](=O)[O-])cc2[N+](=O)[O-])cc1	4.3 µM	3.5 µM	2.5 µM	3.9 µM	0%	77%	46%	–	0%	22%	64%	inhibition [17]: 83%; % control activity remaining [18]: 83%; inhibition [19]: 2%; % control activity remaining [20]: 77%; % control activity remaining [21]: 65%; inhibition [22]: inactive
COC(=O)c1ccc(CN(CCCc2c(N)nc(N)nc2O)c2ccc([N+](=O)[O-])c(F)c2F)cc1	55 µM	45 µM	41 µM	45 µM	41%	96%	61%	–	75%	78%	82%	–
Nc1nc(N)c(CCCNc2cc(F)c([N+](=O)[O-])cc2[N+](=O)[O-])c(O)n1	1 µM	1.2 µM	1 µM	1.1 µM	39%	64%	76%	–	2%	75%	100%	inhibition [23]: 76%; inhibition [17]: 71%; inhibition [24]: 58%; inhibition [25]: inactive; inhibition [21]: 56%; inhibition [22]: inactive
COC(=O)c1ccc(CN(CCc2c(N)nc(N)nc2O)c2ccc([N+](=O)[O-])c(F)c2F)cc1	36 µM	67 µM	48 µM	61 µM	30%	73%	68%	–	67%	85%	79%	–
COC(=O)c1ccc(CN(CCc2c(N)nc(N)nc2O)c2cc(F)c(F)cc2[N+](=O)[O-])cc1	11 µM	11 µM	12 µM	13 µM	2%	–	17%	inactive	22%	31%	35%	–
COC(=O)c1ccc(CN(CCc2c(N)nc(N)nc2O)c2cc(F)c([N+](=O)[O-])cc2[N+](=O)[O-])cc1	1.7 µM	1.1 µM	1.3 µM	1.9 µM	2%	75%	47%	–	27%	54%	66%	–
Nc1nc(N)c(CCCNc2cc(F)cc(F)c2[N+](=O)[O-])c(O)n1	97 µM	94 µM	97 µM	97 µM	53%	–	80%	inactive	–	–	–	inhibition [6]: inactive; inhibition [7]: inactive; inhibition [9]: inactive
COC(=O)c1ccc(CN(CCCc2c(N)nc(N)nc2O)c2cc(F)cc(F)c2[N+](=O)[O-])cc1	> 100 µM	> 100 µM	> 100 µM	> 100 µM	0%	–	6%	inactive	6%	12%	25%	% control activity remaining [18]: 78%; inhibition [19]: 39%; inhibition ([19]; in the assay text read “after 6 hr” for “after 1 hr”): 84%; inhibition [25]: inactive; % control activity remaining [20]: 76%; inhibition [22]: inactive
COC(=O)c1ccc(CN(CCCc2c(N)nc(N)nc2O)c2cc(F)c(F)cc2[N+](=O)[O-])cc1	66 µM	53 µM	59 µM	55 µM	0%	94%	44%	–	14%	54%	68%	–
Nc1nc(N)c(CCCNc2cc(F)ccc2[N+](=O)[O-])c(O)n1	> 100 µM	> 100 µM	> 100 µM	> 100 µM	–	–	86%	inactive	–	–	–	inhibition [6]: inactive; inhibition [7]: inactive; inhibition [9]: inactive; inhibition [26]: 64%
